# Measurements: ChEMBL document CHEMBL1629555, “Antimalarial activity of phenylthiazolyl-bearing hydroxamate-based histone deacetylase inhibitors” (Antimicrob Agents Chemother, 2008)
# Calls of active or inactive are those of the source. The calls are words filed in the database; no cut-off is given here.
# Assays:
# Plasmodium berghei [1] = test: Antimalarial activity against Plasmodium berghei infected in mouse assessed as effect on cure rate at 130 mg/kg/day, sc for 3 days; assay type: functional, organism-based
# Method in brief: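 Mice were infected ip with 10^6 P. berghei-parasitized erythrocytes. The compound was given in hydroxyethylcellulose-Tween 20 vehicle, 5 mice per group, starting on day 3 post-infection. Regimens were once-daily or split daily oral doses over 3 days, subcutaneous dosing, or dosing over 7 days. Read-outs were posttreatment parasitemia on day 6 as a fraction of controls and the number of mice cured.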
# Plasmodium berghei [2] = test: Antimalarial activity against Plasmodium berghei infected in mouse assessed as parasitemia level at split dose of 320 mg/kg/day, po for 3 days measured on day 6 relative to control; assay type: functional
# Method in brief: (§1)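 Blood-stage P. berghei model: mice inoculated ip with 10^6 parasitized erythrocytes. Oral treatment for 3 days, with the daily dose split, in hydroxyethylcellulose-Tween 20 vehicle. Day-6 parasitemia expressed as a fraction of control parasitemia.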
# Plasmodium falciparum [3] = test: Antimalarial activity against Plasmodium falciparum at 1 nM assessed as parasite growth after 3.5 hrs; assay type: functional
# Method in brief: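 Infected erythrocytes were exposed to compound for 3.5 h, washed, and returned to culture. Parasite growth was compared with matched controls after 48 h.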
# Plasmodium falciparum [4] = test: Antimicrobial activity against Plasmodium falciparum D6 infected in Aotus lemurinus lemurinus monkey at […] in presence of mefloquine; assay type: functional
# Plasmodium berghei [5] = test: Antimalarial activity against Plasmodium berghei infected in mouse assessed as parasitemia level at split dose of 640 mg/kg/day, po for 3 days measured on day 6 relative to control; assay type: functional; method in brief: as §1
# [6] = Half life in human liver microsome by LC/MS analysis; assay type: ADME; conditions: liver microsomes
# Plasmodium falciparum [7] = test: Antimalarial activity against chloroquine-resistant Plasmodium falciparum FVO infected in Aotus lemurinus leminurus monkey assessed as reduction in parasitemia at 32 mg/kg/day, po for 3 days; assay type: functional, organism-based
# Plasmodium berghei [8] = test: Antimalarial activity against Plasmodium berghei infected in mouse assessed as effect on cure rate at 3.2 mg/kg/day for 3 days measured on day 6 in presence of 4 mg/kg/day chloroquine (reference value: 37%); assay type: functional, organism-based
# Plasmodium berghei [9] = test: Antimalarial activity against Plasmodium berghei infected in mouse assessed as parasitemia level at 3.2 mg/kg/day for 3 days measured on day 6 (reference value: 37%); assay type: functional
# Plasmodium falciparum [10] = test: Antimalarial activity against drug-resistant Plasmodium falciparum W2; assay type: functional, organism-based
# Mus musculus [11] = test: Toxicity in Plasmodium berghei-infected mouse assessed as mortality at split dose of 130 mg/kg/day, po for 7 days; assay type: organism-based; design: route oral; conditions: in vivo, 168 h
# Plasmodium berghei [12] = test: Antimalarial activity against Plasmodium berghei infected in mouse assessed as effect on cure rate at 3.2 mg/kg/day for 3 days; assay type: functional, organism-based
# Mus musculus [13] = test: Toxicity in Plasmodium berghei-infected mouse assessed as mortality at single dose of 40 mg/kg/day, po for 3 days; assay type: organism-based; design: route oral; conditions: in vivo, 72 h
# Mus musculus [14] = test: Toxicity in Plasmodium berghei-infected mouse assessed as mortality at split dose of 320 mg/kg/day, po for 3 days; assay type: organism-based; design: route oral; conditions: in vivo, 72 h
# Plasmodium berghei [15] = test: Antimalarial activity against Plasmodium berghei infected in mouse assessed as effect on cure rate at 160 mg/kg/day for 3 days measured on day 6 in presence of 2 mg/kg/day chloroquine; assay type: functional, organism-based
# Method in brief: (§2)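 Mice were infected ip with 10^6 P. berghei-parasitized erythrocytes. The compound was given orally once daily on days 3, 4 and 5 post-infection in hydroxyethylcellulose-Tween 20 vehicle, alone or together with chloroquine, with 5 mice per dose group. Parasitemia (%) was read on days 3 and 6, and cures were counted as animals cured out of 5.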
# Plasmodium berghei [16] = test: Antimalarial activity against Plasmodium berghei infected in mouse assessed as parasitemia level at split dose of 40 mg/kg/day, po for 3 days measured on day 6 relative to control; assay type: functional; method in brief: as §1
# Plasmodium berghei [17] = test: Antimalarial activity against Plasmodium berghei infected in mouse assessed as parasitemia level at split dose of 160 mg/kg/day, po for 3 days measured on day 6 relative to control; assay type: functional; method in brief: as §1
# Plasmodium falciparum [18] = test: Antimalarial activity against drug-resistant Plasmodium falciparum TM91C235; assay type: functional, organism-based
# Plasmodium berghei [19] = test: Antimalarial activity against Plasmodium berghei infected in mouse assessed as parasitemia level at split dose of 130 mg/kg/day, po for 7 days measured on day 6 relative to control; assay type: functional
# Plasmodium falciparum [20] = test: Antimicrobial activity against Plasmodium falciparum D6 infected in Aotus lemurinus lemurinus monkey at […] in presence of 4 mg/kg chloroquine; assay type: functional
# Plasmodium berghei [21] = test: Antimalarial activity against Plasmodium berghei infected in mouse assessed as parasitemia level at 0.32 mg/kg/day for 3 days measured on day 3 (reference value: 0.46%); assay type: functional
# Plasmodium berghei [22] = test: Antimalarial activity against Plasmodium berghei infected in mouse assessed as parasitemia level at 3.2 mg/kg/day for 3 days measured on day 6 in presence of 4 mg/kg/day chloroquine (reference value: 37%); assay type: functional
# [23] = target: T1, Histone deacetylase (Plasmodium falciparum 3D7) (UniProt Q7K6A1); test: Inhibition of Plasmodium falciparum 3D7 histone deacetylase infected in human erythrocytes assessed as alteration of histone H3 acetylation after 3.5 hrs by SDS-PAGE; assay type: cell-based
# T1 sequence (whole entry): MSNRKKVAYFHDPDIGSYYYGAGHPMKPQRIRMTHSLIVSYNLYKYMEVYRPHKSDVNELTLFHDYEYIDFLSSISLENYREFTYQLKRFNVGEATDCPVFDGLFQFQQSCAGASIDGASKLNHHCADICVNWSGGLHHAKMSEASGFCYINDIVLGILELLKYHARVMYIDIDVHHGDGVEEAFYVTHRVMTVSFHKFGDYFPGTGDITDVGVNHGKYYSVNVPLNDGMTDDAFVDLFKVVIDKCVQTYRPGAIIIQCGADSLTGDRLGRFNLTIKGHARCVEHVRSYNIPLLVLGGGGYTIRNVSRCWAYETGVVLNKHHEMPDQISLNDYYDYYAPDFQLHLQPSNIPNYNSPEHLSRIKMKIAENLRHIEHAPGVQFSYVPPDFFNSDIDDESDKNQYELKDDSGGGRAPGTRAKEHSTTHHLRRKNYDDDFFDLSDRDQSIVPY
# Method in brief: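 About 3 × 10^9 erythrocytes infected with late-trophozoite P. falciparum 3D7 were exposed to compound or to DMSO vehicle for 3.5 h at 37°C, and an untreated sample was taken at the start. Histones were extracted, about 6 × 10^8 parasites were loaded per lane on SDS–15% PAGE, and loading was checked by silver stain. Western blots were probed with anti-tetraacetyl-H4 and anti-diacetyl-H3 antisera and detected by ECL.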
# Plasmodium berghei [24] = test: Antimalarial activity against Plasmodium berghei infected in mouse assessed as effect on cure rate at 12.8 mg/kg/day for 3 days measured on day 6 in presence of 16 mg/kg/day chloroquine; assay type: functional, organism-based; method in brief: as §2
# Plasmodium falciparum [25] = test: Antimicrobial activity against Plasmodium falciparum D6 infected in Aotus lemurinus lemurinus monkey at […] in presence of azithromycin; assay type: functional
# Mus musculus [26] = test: Toxicity in Plasmodium berghei-infected mouse assessed as mortality at split dose of 80 mg/kg/day, po for 3 days; assay type: organism-based; design: route oral; conditions: in vivo, 72 h
# Plasmodium berghei [27] = test: Antimalarial activity against Plasmodium berghei infected in mouse assessed as effect on cure rate at 320 mg/kg/day for 3 days; assay type: functional, organism-based; method in brief: as §2
smiles,measurement,setting,value
Nc1cccc(-c2csc(NC(=O)CCCCCCC(=O)NO)n2)c1,Activity,Plasmodium berghei [1],inactive
same,fold change (FC),Plasmodium berghei [2],0.004
same,Activity,Plasmodium falciparum [3],<=40%
same,fractional inhibitory concentration index (FICI),Plasmodium falciparum [4],2.2
same,fold change (FC),Plasmodium berghei [5],0.001
same,half-life,[6],> 1 h
same,inhibition,Plasmodium falciparum [7],Active
same,Activity,Plasmodium berghei [8],inactive
same,Activity,Plasmodium berghei [9],40%
same,IC50,Plasmodium falciparum [10],1.6 nM
same,Activity,Mus musculus [11],Non-toxic
same,Activity,Plasmodium berghei [12],inactive
same,Activity,Mus musculus [13],Non-toxic
same,Activity,Mus musculus [14],Non-toxic
same,Activity,Plasmodium berghei [15],inactive
same,fold change (FC),Plasmodium berghei [16],0.32
same,fold change (FC),Plasmodium berghei [17],0.03
same,IC50,Plasmodium falciparum [18],1.5 nM
same,fold change (FC),Plasmodium berghei [19],0.01
same,fractional inhibitory concentration index (FICI),Plasmodium falciparum [20],2.2
same,Activity,Plasmodium berghei [21],0.62%
same,Activity,Plasmodium berghei [22],0.029%
same,inhibition,[23],Dose-dependent effect
same,Activity,Plasmodium berghei [24],inactive
same,fractional inhibitory concentration index (FICI),Plasmodium falciparum [25],1.7
same,Activity,Mus musculus [26],Non-toxic
same,Activity,Plasmodium berghei [27],inactive
